Sampled rows, rich in hits. Any-hit rate of the full collection: about 7.2%.
M1 ag = M1 muscarinic receptor agonists, primary screen, CHO-M1 cells, Fluo-4 calcium, agonist mode. Fluo-4 calcium fluorescence; active compounds read high. B-score at 10 µM. 64,000 compounds, 3% hits;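 active means fluorescence rise, raw or as B-score row- and column-corrected plate score, outside the 99.7% band of its plate's samples, either direction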
D1 allo mod = D1 CRE-luciferase signal change, two-sided – cell-based, HEK293 D1, dopamine EC30, D1 allosteric modulator project, primary screen. D(1A) dopamine receptor (Homo sapiens), P21728. dopamine EC30 potentiation; actives deviate in either direction. B-score at 10 µM. 58,000 compounds, 5.9% hits;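 active means luminescence count or its row- and column-corrected plate score outside the 99.7% band of the plate's sample wells, on either side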
Target sequence (P21728 whole entry, looked up): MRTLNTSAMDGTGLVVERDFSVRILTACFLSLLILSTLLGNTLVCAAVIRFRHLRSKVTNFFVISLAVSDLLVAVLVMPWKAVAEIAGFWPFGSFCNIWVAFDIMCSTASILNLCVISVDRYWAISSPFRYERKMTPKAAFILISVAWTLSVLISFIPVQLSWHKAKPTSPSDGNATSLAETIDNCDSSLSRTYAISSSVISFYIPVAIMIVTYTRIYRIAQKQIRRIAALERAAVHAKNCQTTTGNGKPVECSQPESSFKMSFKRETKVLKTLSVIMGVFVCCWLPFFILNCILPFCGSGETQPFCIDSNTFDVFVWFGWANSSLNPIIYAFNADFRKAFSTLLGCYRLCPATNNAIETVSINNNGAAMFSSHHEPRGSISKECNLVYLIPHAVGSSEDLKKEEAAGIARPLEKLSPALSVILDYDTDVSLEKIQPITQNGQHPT
hDAT+cocaine = changed hDAT dopamine uptake under cocaine IC80, either direction, primary screen, cocaine antagonist project, cell-based, LLC-PK1 hDAT, [14C]-dopamine uptake, MLSMR; 110,000 compounds, 1.3% hits; Sodium-dependent dopamine transporter (Homo sapiens), Q01959; B-score at 10 µM; LLC-PK1 hDAT cells, [14C]-dopamine uptake with cocaine IC80; actives deviate in either direction;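 active means Z score or B-score, a plate-position-corrected score, falls beyond the plate's 99.7% confidence bounds, in either direction; inactive means both scores lie inside the 99.7% bounds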;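 further: scored against the spread of the other compound wells on the same plate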
M1 antagonist = antagonists of rat M1 muscarinic receptor | AID 628, 2007 | CHO-M1 cells, Fluo-4 calcium, ACh EC80 antagonist mode; active compounds read low | B-score at 10 µM | 64,000 compounds, 3.4% hits | Muscarinic acetylcholine receptor M1 (Rattus norvegicus), P08482;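 active means calcium fluorescence response, raw or row-and-column corrected B-score, differing from the plate sample mean either way at a set confidence level, mostly lower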
BAP1 block = inhibitors of BAP1 deubiquitinase, primary screen, biochemical, Ub-AMC fluorescence, kinetic | recombinant BAP1, Ub-AMC hydrolysis fluorescence kinetic; active compounds read low | Ubiquitin carboxyl-terminal hydrolase BAP1 (Homo sapiens), Q92560 | calls only at 20 µM | 72,000 compounds, 0.48% hits;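 active means activity remaining at or below 50% of control, provided the compound also passes the data quality filters; inactive means the rest, including low values that fail the filters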;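 further: 100% = DMSO wells rate and 0% = substrate alone blank rate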
HEK293 NFkB inh = inhibitors of PMA/ionomycin-induced NF-kB reporter, primary screen, antigen receptor NF-kB inhibitor project, cell-based, HEK-293 luciferase reporter, luminescence. 62,000 compounds, 0.21% hits. inhibition, % at 3 µM. HEK-293 NF-kB luciferase reporter;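 active means inhibition above the mean of all tested compounds plus 3 SD, cut at about 40% in these data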;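 further: 0% = stimulated DMSO wells and 100% = 10 µM reference inhibitor 5653914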
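Material: HEK-293 cells with stable firefly luciferase reporter driven by four HIV NF-kB elements / Also added: PMA plus ionomycin mix as NF-kB-activating stimulus / Compound dosing: 3 µM once, 0.30% DMSO / Times: 1 h pretreatment, 16 h stimulation, 37 °C / Signal: luminescence / Evaluation: per-plate % inhibition versus controls / Benchmarks: DMSO and 10 µM reference inhibitor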
D1 PAM confirm = D1 receptor positive allosteric modulators, retest, confirmation, cell-based, HEK293 D1, CRE-luciferase, duplicate | 2,200 compounds, 88% hits | shares compounds with D1 allo mod | dopamine EC30 potentiation; active compounds read high | luminescence at 10 µM;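 active means luminescence in either of two replicates above the same-plate mean plus 3 SD of the low-dose dopamine control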
D1 no dopamine = D1 receptor agonism without dopamine, confirmation, mechanism study for D1 allosteric modulator project, cell-based, HEK293 D1, CRE-luciferase, secondary assay 1 | shares compounds with D1 allo mod | luminescence, no dopamine; active compounds read high | luminescence at 10 µM | 1,900 compounds, 0.8% hits; in the data active means luminescence above about 3900
Isoprot counter = isoproterenol response counter-screen activity for D1 modulators | shares compounds with D1 allo mod | HEK293 D1 CRE-luciferase, isoproterenol EC30 counter-screen | calls only at 10 µM | 2,200 compounds, 63% hits;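 active means luminescence in either replicate above plate mean of wells with a partly effective reference agonist dose plus 3 SD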;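 further: isoproterenol raises cAMP through native beta-adrenoceptor Gs so signal bypasses D1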
An asterisk follows results filed as active; i = inactive; . = no result shown; + = active, no number.

SMILES | M1 ag | D1 allo mod | hDAT+cocaine | M1 antagonist | BAP1 block | HEK293 NFkB inh | D1 PAM confirm | D1 no dopamine | Isoprot counter
Cc1nn(C)c(C)c1S(=O)(=O)N(CC(=O)NC1CCCCCC1)c1ccc(C(C)C)cc1 | . | . | 0.67 | . | . | . | . | . | .
O=c1[nH]c2cc3c(cc2cc1C(c1nnnn1C1CCCC1)N1CCSCC1)OCCO3 (centres undefined) | -2.6 | 6.9* | . | 0.5 | . | -4 | 10448* | 1784 | i
COc1ccc(-c2ccc(SCC(=O)N3CCCC3)nn2)cc1OC | 0.27 | 14* | 0.97 | 0.068 | i | 6 | 25344* | 1728 | +
CCC(=O)n1nc(NCc2ccc(OC)c(OC)c2)nc1NCc1ccc(OC)c(OC)c1 | 0.56 | 6* | . | 0.0066 | i | 12 | 15072* | . | +
CC(C)Cc1nc(N2CCN(C(=O)c3ccccc3)CC2)c(C#N)c2c1CCC2 | . | . | 0.068 | . | . | . | . | . | .
O=c1[nH]cc(-n2c(=O)c3ccccc3c3ccccc3c2=O)c(=O)[nH]1 | . | . | . | . | i | . | . | . | .
CCOC(=O)C1CCCN(c2c(NCCN(C)Cc3ccccc3)c(=O)c2=O)C1 (centres undefined) | -0.59 | 0.0046 | 2.5 | -0.54 | i | 7 | . | . | .
COC(=O)n1c(SC)nc2ccccc21 | 0.1 | 5.6* | -0.24 | -1.3 | i | 1 | 11396* | 1220 | +
CC1(C)N=C(SCC(=O)Nc2ccccc2)C(c2ccc(Cl)cc2)=N1 | . | . | 2.2 | . | . | . | . | . | .
CCOC(=O)CSc1nc2cccnc2n1-c1ccc(F)cc1 | 0.2 | 22* | -0.22 | 0.027 | i | 5 | 24340* | 1808 | +
O=C(Nc1ccccc1F)c1ccc(S(=O)(=O)N2CCCc3ccccc32)cc1 | . | . | . | . | i | . | . | . | .
CSc1ccc(C2Nc3ccccc3NC3=C2C(=O)CC(c2ccc(Cl)cc2)C3)cc1 (centres undefined) | . | . | . | . | i | . | . | . | .
COc1cc(-c2nnc(-c3cccnc3)o2)cc(OC)c1OC | 0.58 | 1.5 | 0.35 | -0.2 | i | 14 | . | . | .
Cc1noc(C)c1CSc1nc2[nH]ncc2c(=O)n1-c1ccccc1 | 0.0024 | 11* | -0.7 | 0.75 | i | 32 | 14168* | 1776 | +
O=S(=O)(c1cccc(-c2nc3n(n2)Cc2ccccc2-3)c1)N1CCCC1 | 0.19 | 4.9* | -0.0037 | -0.35 | i | 14 | 7316* | 1740 | +
CCOc1ccc(C2Nc3ccccc3NC3=C2C(=O)CC(c2ccccc2)C3)cc1 (centres undefined) | . | . | . | . | i | . | . | . | .
O=c1cc(-c2ccccc2)c2ccccc2[nH]1 | 2.1 | 10* | -1 | 0.14 | . | 24 | 12072* | 1476 | +
O=C(NCc1ccc2c(c1)OCO2)c1cccc2c1C(=O)N(C1CCCCC1)C2 | 0.56 | 6* | -0.42 | 0.16 | i | 5 | 10552* | 1592 | +
O=C(Nc1ccncc1)c1cc2c(ccc3ccccc32)oc1=O | . | . | . | . | i | . | . | . | .
C=CCn1c(NCCO)nc2sc3c(c2c1=O)CCC3 | -0.019 | 11* | -0.019 | -0.086 | i | 4 | 6332 | 1628 | i
COC(C)(C)c1cc(C(C)(C)C)nc(N)n1 | -0.12 | 3.1* | -0.02 | 0.32 | i | 8 | 10892* | . | +
O=C(c1cc2ccccc2oc1=O)N1CCN(Cc2ccc3c(c2)OCO3)CC1 | 0.13 | -0.86 | 0.84 | -0.65 | i | 6 | . | . | .
CCOC(=O)CSc1nnc(CNC(=O)c2cc(OCC)c(OCC)c(OCC)c2)n1C | 0.59 | 0.28 | 0.81 | -0.71 | i | 6 | . | . | .
COCCN(CCOC)Cc1cc(=O)oc2cc3c(cc12)CCC3 | . | 2.4* | 0.33 | . | i | 20 | 9280* | . | +
COc1ccc(-c2nnc3sc(C(C)N4C(=O)c5ccccc5C4=O)nn23)cc1 (centres undefined) | 0.99 | 9.3* | 1.4 | -0.032 | i | 16 | 10292* | 1588 | +
SMILES | M1 ag | D1 allo mod | hDAT+cocaine | M1 antagonist | BAP1 block | HEK293 NFkB inh | D1 PAM confirm | D1 no dopamine | Isoprot counter
Cc1sc2nc(CN3CCN(S(=O)(=O)c4cccc5nonc45)CC3)[nH]c(=O)c2c1C | -0.29 | 3.6* | 1.4 | -0.0032 | i | 11 | 8576* | 1552 | i
CCCc1[nH]c(C(=S)SCC)cc1CC | . | . | . | . | i | . | . | . | .
N#CC1=C(N)Oc2n[nH]c(-c3cccs3)c2C1c1ccsc1 (centres undefined) | 0.43 | 4.4* | -0.38 | 0.15 | . | 9 | 6176* | 1692 | i
CC(=O)N1CCN(c2nc(CC(C)C)c3c(c2C#N)CCC3)CC1 | -0.85 | 18* | 0.75 | -0.85 | i | . | 22940* | 1688 | +
COc1ccc(N2CCN(Cc3nc4ccccc4c(=O)[nH]3)CC2)cc1 | 0.52 | -0.035 | -0.19 | 0.22 | i | -8 | . | . | .
O=C(Nc1cc2c(cc1Cl)C(=O)c1ccccc1C2=O)c1ccco1 | . | . | . | . | i | . | . | . | .
Cc1nc2nc(C)n(-c3ccccc3)c2s1 | 1.5 | 15* | 2 | 0.28 | i | 2 | 21228* | 1820 | +
CC(C)(C)C1=Nn2c(nnc2-c2n[nH]c3c2CCC3)SC1 | -0.21 | 0.81 | 0.041 | 1.1 | i | 8 | . | . | .
Cc1ccc(-c2csc3nnc(SCc4csc(C)n4)n23)cc1 | 0.094 | 9.3* | -0.035 | 0.15 | i | -1 | 22688* | 1908 | +
c1ccc(Cc2nnc3sc(-c4ccc5c(c4)OCCO5)nn23)cc1 | -0.48 | 6.9* | -0.27 | -0.43 | i | 4 | 12856* | 1704 | +
CCCN1Cc2cccc(C(=O)NCc3ccc4c(c3)OCO4)c2C1=O | -0.62 | 12* | -0.055 | 0.71 | i | 10 | 15396* | 1860 | +
COc1cc(C(=O)N2CCN(c3cc(Cl)ccc3Cl)CC2)cc(OC)c1OC | -0.072 | 6.5* | -0.011 | 0.56 | i | 43* | 10496* | 1588 | +
